Hits are enriched below; roughly 1.7% of the tested compounds scored in any of these assays.
SUMO1-SIM PPI – modulators of SUMO1 protein-protein interactions, primary screen, biochemical, uHTS; Small ubiquitin-related modifier 1 (Homo sapiens), P63165; SUMO1 binding to a labelled peptide, TR-FRET, 1 h; inhibition, % at 20 µM; 0.33% of 360,000 active; AID 602429, 2012; in the data active = inhibition above about 37%
Target sequence (P63165 whole entry, looked up): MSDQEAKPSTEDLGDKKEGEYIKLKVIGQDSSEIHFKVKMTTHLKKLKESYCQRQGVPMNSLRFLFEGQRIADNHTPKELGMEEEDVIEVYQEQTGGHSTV
Scp1 inh – Scp-1 phosphatase inhibitors, primary screen, biochemical, colorimetric, uHTS; Recombinant Scp1, phosphopeptide, malachite green phosphate absorbance; inhibition, % at 20 µM; Carboxy-terminal domain RNA polymerase II polypeptide A small phosphatase 1 (Homo …; 0.88% of 340,000 active;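 active = inhibition above about 50% at 20 µM, limit read from the data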
Target sequence (Q9GZU7 76-261 limits assumed): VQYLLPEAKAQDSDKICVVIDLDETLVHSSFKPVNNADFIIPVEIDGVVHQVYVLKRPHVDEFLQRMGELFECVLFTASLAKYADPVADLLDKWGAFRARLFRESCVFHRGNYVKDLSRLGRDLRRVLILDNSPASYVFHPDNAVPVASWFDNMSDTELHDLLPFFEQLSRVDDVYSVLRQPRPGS
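Times: enzyme reaction 45 min at room temperature, colour 5 min, stabilisation 30 min. Material: SCP-1 catalytic fragment, aa 76-261. Medium: Acidic Tris acetate buffer with magnesium and detergent. Signal: colorimetric free-phosphate detection, absorbance 630 nm. Read-out basis: % inhibition of SCP-1 phosphate liberation. Reagent: Phosphorylated 17-residue peptide substrate.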
STEP inh – STEP phosphatase inhibitors, primary screen, biochemical, fluorescence intensity, uHTS. inhibition, % at 20 µM. recombinant STEP, OMFP fluorogenic substrate. AID 588621, 2011. 0.25% of 360,000 active. Tyrosine-protein phosphatase non-receptor type 5 (Homo sapiens), P54829;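 active = inhibition at 20 µM, scaled per plate between control wells, above about 37%, limit read from the data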
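Also added – OMFP at 25 µM · Test system – STEP tyrosine phosphatase · Technique – FITC-channel fluorescence of OMFP product · Schedule – 20 min at room temperature, dark · Evaluation – control-normalized % inhibition with plate pattern correction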
LMPTP inh – LMPTP phosphatase inhibitors, primary screen, biochemical, fluorescence intensity, uHTS; Low molecular weight phosphotyrosine protein phosphatase (Homo sapiens), P24666; recombinant LMPTP-A, OMFP fluorogenic substrate; inhibition, % at 20 µM; 0.22% of 360,000 active; AID 651560, 2012;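 active = compounds that cut the enzyme signal by at least half of the control window in the single-dose screen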
Target sequence (P24666 whole entry, looked up): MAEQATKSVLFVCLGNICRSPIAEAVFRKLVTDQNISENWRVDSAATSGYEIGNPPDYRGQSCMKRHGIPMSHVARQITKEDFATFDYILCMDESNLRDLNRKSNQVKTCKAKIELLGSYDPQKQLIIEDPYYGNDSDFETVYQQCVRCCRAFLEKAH
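Buffer or medium: Bis-Tris pH 6.0, DTT, detergent; Assay system: LMPTP-A enzyme; Quantity: 0.625 nM enzyme; Detection: endpoint fluorescence intensity; Times: 50 min dark incubation at room temperature; Controls: substrate-only low control, DMSO enzyme-plus-substrate high control; Doses: single 20 µM dose; Read-out: percent inhibition versus substrate-only and uninhibited controls; Reagent: 400 µM OMFP.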
DNMT1 block – human DNMT1 methyltransferase inhibitors, primary screen, biochemical, molecular beacon, fluorescence, HinP1I cleavage, uHTS; DNA (cytosine-5)-methyltransferase 1 (Homo sapiens), P26358; inhibition (reported as % activation of signal), % at 10 µM; 0.83% of 360,000 active; AID 588458, 2011; in the data active = inhibition above about 50%
Scp1 confirm – Scp-1 phosphatase inhibitors, retest, confirmation, biochemical, colorimetric, single concentration. recombinant SCP-1 catalytic domain, phosphate release, malachite green absorbance. shares compounds with Scp1 inh. inhibition, % at 20 µM. 61% of 2,500 active. AID 540281, 2011
Scp-1 MG ctr – colorimetric readout interference by compounds, confirmation, artefact control for Scp-1 inhibitor project, biochemical, single concentration; shares compounds with Scp1 inh; Colorimetric interference counterscreen, malachite green absorbance 630 nm; apparent inhibition (interference), % at 20 µM; 2,500 tested, under 10 active; AID 540313, 2011;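 also: compounds added after enzyme reaction finished so only phosphate colour detection is probed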
Scp-1 Tm shift – Scp-1 binding by thermal shift, confirmation, orthogonal assay for Scp-1 inhibitor project, biophysical, differential scanning fluorimetry. AID 540329, 2011. thermal shift relative to vanadate control, % at 40 µM. shares compounds with Scp1 inh. 25% of 1,500 active. Recombinant SCP1, Sypro Orange thermal shift Tm;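 active = substances whose mean melting-temperature shift, as a percentage of the reference inhibitor's shift, reaches about 5.3%, limit read from the data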
Beacon interf DR – spectral interference with molecular beacon fluorescence, dose response, artefact control for DNMT1 inhibitor project, biochemical, fluorescent molecular beacon; IC50, µM; spectral interference counter-screen; 200 tested, under 10 active; shares compounds with DNMT1 block; call rule not given here
DNMT1 confirm – DNMT1 methyltransferase inhibitor retest, confirmation, biochemical, molecular beacon, fluorescence, single concentration. 8% of 2,300 active. AID 602385, 2012. shares compounds with DNMT1 block. inhibition, % at 10 µM. DNMT1 molecular beacon HinP1I cleavage;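 active = average inhibition of at least 30% in the single-concentration confirmation test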
DNMT1 interf – beacon fluorescence artifact counter-screen | shares compounds with DNMT1 block | DNMT1 molecular beacon spectral interference counterscreen, fluorescence 485/520 | activation (fluorescence interference), % at 10 µM | 1% of 2,300 active | AID 602387;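 active = activation of at least 30% at 10 µM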;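 also: DNMT1 catalytic domain with a HinP1I cleavage step and a FAM/dabcyl DNA beacon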
Of the large screens only hits and unclear results are named; the others gave an inactive call (follow-up assays come after a bar, where shown).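 The calls were made as follows, unless noted: active = inhibition of at least 30% at 20 µM; inactive = the rest.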

O=C1Nc2ccc(S(=O)(=O)NCc3ccccn3)c3cccc1c23	Scp1 inh 86, DNMT1 block 54 | Scp1 confirm 61 | Scp-1 MG ctr inactive | Scp-1 Tm shift inactive | DNMT1 confirm inactive | DNMT1 interf inactive
O=C(NCCc1ccc(Cl)cc1)c1ccc(CNc2c(N3CCOCC3)c(=O)c2=O)cc1	none
O=C(CSc1nc(C2CC2)nc2ccccc12)N1CCc2ccccc21	none
COc1cc2cnc(-c3ccccc3)c(-c3ccc(C#N)cc3)c2cc1OC	none
Cc1nn2c(N)c(-c3ccccc3)cnc2c1-c1ccccc1	none
COc1ccc(-c2nnc(SCC(=O)N3CCCC3=O)n2N)cc1OC	none
O=C(Nc1cccc(S(=O)(=O)N2CCOCC2)c1)c1cnn2c(C(F)F)cc(-c3ccccc3)nc12	none
Cc1ccc(NC(=O)c2sc3ncn(CC(=O)N4CCOCC4)c(=O)c3c2C)c(Br)c1	none
COc1ccc(N2CCN(C(=O)c3cccc(NC(=O)c4ccco4)c3)CC2)cc1	none
N#Cc1cc2cc3c(cc2nc1N1CCCCC1)OCCO3	none
O=C(OCc1cc(=O)n2c(n1)sc1ccccc12)c1cccc(O)c1	Scp1 inh 78.9, DNMT1 block 98.1 | Scp1 confirm 57.7 | Scp-1 MG ctr inactive | Scp-1 Tm shift inactive | DNMT1 confirm inactive | DNMT1 interf inactive
COc1ccccc1N1C(=N)S/C(=C\c2ccc(-c3ccccc3C(=O)O)o2)C1=O	Scp1 inh 62, DNMT1 block 73 | Scp1 confirm 49 | Scp-1 MG ctr inactive | Scp-1 Tm shift 8.3 | DNMT1 confirm inactive | DNMT1 interf inactive
Cc1ccc(C)c(SCC(=O)OCC(=O)c2ccco2)c1	Scp1 inh 60, DNMT1 block 81 | Scp1 confirm 69 | Scp-1 MG ctr inactive | Scp-1 Tm shift inactive | DNMT1 confirm inactive | DNMT1 interf inactive
Cc1cc(C)n(-c2ccc(NC(=O)C3CCCCN3C(=O)c3ccc(C)s3)cc2)n1 (centres undefined)	none
C/C=C/C(=O)Nc1cccc(C2=NOC3(C2)C[C@@H](C(N)=O)N(C(=O)c2cc([N+](=O)[O-])cc([N+](=O)[O-])c2C)C3)c1 (some centres undefined)	none
CCN1CCN(Cc2ccc(NC(=O)c3ccc(C)c(NC(=O)c4ccno4)c3)cc2C(F)(F)F)CC1	none
O=c1oc(-c2ccccc2)nc2sc3c(c12)CCC3	Scp1 inh 58.9, DNMT1 block 95.8 | Scp1 confirm 34.5 | Scp-1 MG ctr inactive | Scp-1 Tm shift inactive | DNMT1 confirm inactive | DNMT1 interf inactive
Cc1ccc(Cl)cc1NC(=O)CN1CCN(S(=O)(=O)N2CCC(C)CC2)CC1	none
CCCn1c(=O)c2sccc2n2c(CCCC(=O)NCc3cccnc3)nnc12	none
Cc1ccc(C=C2C(=O)c3ccccc3C2=O)o1	Scp1 inh 55.4, DNMT1 block 69.7 | Scp1 confirm 58.5 | Scp-1 MG ctr inactive | Scp-1 Tm shift 6.2 | DNMT1 confirm inactive | DNMT1 interf inactive
O=C1Nc2ccccc2SC(c2ccccc2)C1O (centres undefined)	Scp1 inh 74.3, DNMT1 block 99.3 | Scp1 confirm 63.5 | Scp-1 MG ctr inactive | Scp-1 Tm shift 6.6 | DNMT1 confirm inactive | DNMT1 interf inactive
CC1=NN(c2ccc(Cl)c(C(=O)O)c2)C(=O)C1	SUMO1-SIM PPI 40.7, Scp1 inh 75.4, DNMT1 block 67.7 | Scp1 confirm 53.1 | Scp-1 MG ctr inactive | Scp-1 Tm shift 9.5 | DNMT1 confirm inactive | DNMT1 interf inactive
O=C(N/N=C/c1ccco1)C1CC1c1ccccc1 (centres undefined)	Scp1 inh 60, DNMT1 block 92 | Scp1 confirm 48 | Scp-1 MG ctr inactive | Scp-1 Tm shift inactive | DNMT1 confirm inactive | DNMT1 interf inactive
NC(=O)c1ccc(NC(=O)COC(=O)c2cc3c(s2)CCC3)cc1	Scp1 inh 85, DNMT1 block 80 | Scp1 confirm 62 | Scp-1 MG ctr inactive | Scp-1 Tm shift inactive | DNMT1 confirm inactive | DNMT1 interf inactive
O=C(COC(=O)c1ccc(Br)o1)NCc1ccco1	Scp1 inh 74, DNMT1 block 58 | Scp1 confirm 65 | Scp-1 MG ctr inactive | Scp-1 Tm shift inactive | DNMT1 confirm inactive | DNMT1 interf inactive
CC1C=CC(C)C(C(=O)O)C1C(=O)O (centres undefined)	Scp1 inh 86, DNMT1 block 61 | Scp1 confirm 55 | Scp-1 MG ctr inactive | Scp-1 Tm shift inactive | DNMT1 confirm inactive | DNMT1 interf inactive
O=C(c1coc(=O)c(Br)c1)N1CCOCC1	Scp1 inh 68, DNMT1 block 74 | Scp1 confirm 60 | Scp-1 MG ctr inactive | Scp-1 Tm shift inactive | DNMT1 confirm inactive | DNMT1 interf inactive
CCOc1ccc(CCNC(=O)C2CC(C)=CCC2C(=O)O)cc1OCC (centres undefined)	SUMO1-SIM PPI 56, Scp1 inh 87, DNMT1 block 53 | Scp1 confirm 58 | Scp-1 MG ctr inactive | Scp-1 Tm shift inactive | DNMT1 confirm inactive | DNMT1 interf inactive
